Calls of active or inactive are those of the source. No cut-off for these calls is given here.
Experiments:
Staphylococcus aureus [1] = assay: Antimicrobial activity against Staphylococcus aureus isolate LP grown as biofilms at 40 uM incubated in dark for 30 mins; type: functional, organism-based
Summary of the method: (§1)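 Biofilms grown 16 h at 37°C in polystyrene wells from overnight TSB cultures diluted in TSB + 0.25% glucose (S. epidermidis 1:200, S. aureus 1:50, S. aureus wells precoated with 20% human plasma). TBO in PBS added, kept dark 30 min at 37°C, no light. Biofilms scraped, sonicated, vortexed, and plated on TSB agar. CFU counted after 24 h at 37°C in the dark and compared with PBS-only controls.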

[2] = test system: Staphylococcus epidermidis; assay: Antimicrobial activity against Staphylococcus epidermidis 1457 grown as biofilms at 40 uM incubated in dark for 30 mins; type: functional, organism-based; summary of the method: as §1
Staphylococcus aureus [3] = assay: Phototoxicity against Staphylococcus aureus isolate LP grown as biofilms assessed as decrease in survival incubated at 40 uM followed by irradiation with 1 to 200J/cm2 laser light; type: functional, organism-based
Summary of the method: (§2)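 Biofilms were grown 16 h at 37°C in TSB + 0.25% glucose, with plasma-coated wells for S. aureus. They were then incubated with TBO (10–80 μM tested) in the dark for 30 min at 37°C and irradiated with a 640 nm diode laser, 1-cm spot, 42 mW/cm², at varied light doses. Cells were scraped, sonicated, serially diluted, and plated. Surviving fraction is CFU (TBO + light)/CFU (TBO alone). Duplicate biofilms, three experiments.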

[4] = test system: Staphylococcus epidermidis; assay: Phototoxicity against Staphylococcus epidermidis 1457 grown as biofilms assessed as decrease in survival incubated at 40 uM followed by irradiation with 1 to 200 J/cm2 laser light; type: functional, organism-based; summary of the method: as §2
Staphylococcus aureus [5] = assay: Phototoxicity against Staphylococcus aureus isolate LP grown as biofilms incubated at > 40 uM followed by irradiation with 1 to 200 J/cm2 laser light; type: functional, organism-based; summary of the method: as §2
[6] = test system: Staphylococcus epidermidis; assay: Phototoxicity against Staphylococcus epidermidis 1457 grown as biofilms incubated at > 40 uM followed by irradiation with 1 to 200 J/cm2 laser light; type: functional, organism-based; summary of the method: as §2
[7] = test system: Staphylococcus epidermidis; assay: Phototoxicity against Staphylococcus epidermidis 1457 grown as biofilms assessed as log reduction in survival fraction incubated at 40 uM for 30 mins followed by irradiation with 100 J/cm'2 laser light in presence of TEDTA pretreated for 1 hr; type: functional
Summary of the method: (§3)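 Biofilms were pretreated with 20 mM TEDTA in PBS for 1 h. They were then given 40 μM TBO, 30 min in the dark at 37°C, and 640 nm laser at 42 mW/cm² to 100 J/cm². Colony counts were made after scraping, sonication, and plating. Controls: TEDTA+TBO without light, TEDTA alone, and untreated. Survival was compared with TBO + light without TEDTA using an unpaired two-sided t test.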

Staphylococcus aureus [8] = assay: Increase in phototoxicity against Staphylococcus aureus isolate LP grown as biofilms incubated at 40 uM for 30 mins followed by irradiation with 100 J/cm'2 laser light in presence of TEDTA pretreated for 1 hr; type: functional, organism-based; summary of the method: as §3
[9] = test system: Staphylococcus epidermidis; assay: Phototoxicity against Staphylococcus epidermidis 1457 grown as biofilms assessed as dead cells incubated at 40 uM for 30 mins followed by irradiation with 200 J/cm'2 laser light using propidium iodide staining by confocal laser scanning microscopy; type: functional, organism-based
Summary of the method: (§4)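 Biofilms were grown 16 h at 37°C on glass coverslips, plasma-coated for S. aureus, and treated with 40 μM TBO for 30 min in the dark, then left dark or irradiated at 640 nm to 100 or 200 J/cm². They were stained with SYTO9/propidium iodide (1 μl of each stock per 3 ml PBS) for 15 min at 22°C in the dark and imaged by confocal microscopy. Red = membrane-damaged/dead, green = viable.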

Staphylococcus aureus [10] = assay: Phototoxicity against Staphylococcus aureus isolate LP grown as biofilms assessed as dead cells incubated at 40 uM for 30 mins followed by irradiation with 200 J/cm'2 laser light using propidium iodide staining by confocal laser scanning microscopy; type: functional, organism-based; summary of the method: as §4
[11] = test system: Staphylococcus epidermidis; assay: Phototoxicity against Staphylococcus epidermidis 1457 grown as biofilms assessed as dead cells incubated at 40 uM for 30 mins followed by irradiation with 100 J/cm'2 laser light using SYTO9 staining by confocal laser scanning microscopy; type: functional, organism-based; summary of the method: as §4
Staphylococcus aureus [12] = assay: Phototoxicity against Staphylococcus aureus isolate LP grown as biofilms assessed as dead cells incubated at 40 uM for 30 mins followed by irradiation with 100 J/cm'2 laser light using SYTO9 staining by confocal laser scanning microscopy; type: functional, organism-based; summary of the method: as §4
[13] = test system: Staphylococcus epidermidis; assay: Phototoxicity against Staphylococcus epidermidis 1457 grown as biofilms assessed as appearance of large cellular aggregates surrounded by extracellular matrix incubated at 40 uM for 30 mins in dark by scanning electron microscopy; type: functional, organism-based
Summary of the method: (§5)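 Biofilms were grown on Thermanox coverslips in TSB, precoated with 20% human plasma for S. aureus, and incubated with 40 μM TBO for 30 min in the dark, either unirradiated or irradiated at 100 J/cm². They were washed, fixed in 2.5% glutaraldehyde/0.1 M cacodylate pH 7.2 for 1 h at 4°C, ethanol-dehydrated, critical-point dried, and gold-coated. SEM was at ×1,000.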

Staphylococcus aureus [14] = assay: Phototoxicity against Staphylococcus aureus isolate LP grown as biofilms assessed as appearance of large cellular aggregates surrounded by extracellular matrix incubated at 40 uM for 30 mins in dark by scanning electron microscopy; type: functional, organism-based; summary of the method: as §5
[15] = test system: Staphylococcus epidermidis; assay: Phototoxicity against Staphylococcus epidermidis 1457 grown as biofilms assessed as reduction in adherent bacterial count incubated at 40 uM for 30 mins followed by irradiation with 100 J/cm'2 laser light by scanning electron microscopy; type: functional, organism-based; summary of the method: as §5
Staphylococcus aureus [16] = assay: Phototoxicity against Staphylococcus aureus isolate LP grown as biofilms assessed as reduction in adherent bacterial count incubated at 40 uM for 30 mins followed by irradiation with 100 J/cm'2 laser light by scanning electron microscopy; type: functional, organism-based; summary of the method: as §5
[17] = test system: Staphylococcus epidermidis; assay: Phototoxicity against Staphylococcus epidermidis 1457 grown as biofilms assessed as reduction in adherent bacterial count incubated at 40 uM for 30 mins followed by irradiation with 100 J/cm'2 laser light by scanning electron microscopy in presence of TEDTA pretreated for 1 hr; type: functional, organism-based
Summary of the method: (§6)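 Thermanox coverslip biofilms (plasma-precoated for S. aureus) were pretreated with 20 mM TEDTA for 1 h, given 40 μM TBO for 30 min in the dark, and irradiated at 100 J/cm². They were then fixed in glutaraldehyde/cacodylate, dehydrated in graded ethanol, critical-point dried, gold-coated, and imaged by SEM at ×1,000.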

Staphylococcus aureus [18] = assay: Phototoxicity against Staphylococcus aureus isolate LP grown as biofilms assessed as reduction in adherent bacterial count incubated at 40 uM for 30 mins followed by irradiation with 100 J/cm'2 laser light by scanning electron microscopy in presence of TEDTA pretreated for 1 hr; type: functional, organism-based; summary of the method: as §6
[19] = Ratio of phototoxicity against Staphylococcus aureus isolate LP grown as biofilms to phototoxicity against Staphylococcus epidermidis 1457; type: functional
Summary of the method: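 Cell survival for each species was derived as CFU (TBO + light)/CFU (TBO alone) after biofilms were incubated with 40 μM TBO for 30 min in the dark and irradiated with a 640 nm diode laser at 42 mW/cm², compared at 25 J/cm². Unpaired two-sided t test.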

Staphylococcus aureus [20] = assay: Phototoxicity against Staphylococcus aureus isolate LP grown as biofilms assessed as dead cells incubated at 40 uM for 30 mins in dark using SYTO9 staining by confocal laser scanning microscopy; type: functional, organism-based; summary of the method: as §4
[21] = test system: Staphylococcus epidermidis; assay: Phototoxicity against Staphylococcus epidermidis 1457 grown as biofilms assessed as dead cells incubated at 40 uM for 30 mins in dark using SYTO9 staining by confocal laser scanning microscopy; type: functional, organism-based; summary of the method: as §4
Staphylococcus aureus [22] = assay: Phototoxicity against Staphylococcus aureus isolate LP grown as biofilms assessed as dead cells incubated at 40 uM for 30 mins in dark using SYTO9 staining by confocal laser scanning microscopy in presence of TEDTA pretreated for 1 hr; type: functional, organism-based
Summary of the method: (§7)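 Coverslip biofilms (plasma-coated for S. aureus) were pretreated with 20 mM TEDTA for 1 h and exposed to 40 μM TBO for 30 min in the dark. They were stained with SYTO9 plus propidium iodide for 15 min at 22°C in the dark and examined by confocal laser scanning microscopy for red (dead) versus green (viable) cells.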

[23] = test system: Staphylococcus epidermidis; assay: Phototoxicity against Staphylococcus epidermidis 1457 grown as biofilms assessed as dead cells incubated at 40 uM for 30 mins in dark using SYTO9 staining by confocal laser scanning microscopy in presence of TEDTA pretreated for 1 hr; type: functional, organism-based; summary of the method: as §7

In the case of `Cc1cc2nc3ccc(N(C)C)cc3[s+]c2cc1N.[Cl-]` [TOLONIUM CHLORIDE], the Activity (Staphylococcus aureus [1]) is reported as “inactive”, the Activity [2] is reported as “inactive” and the Activity (Staphylococcus aureus [3]) is reported as “Active”. For the same molecule, the Activity [4] was “Active”, the Activity (Staphylococcus aureus [5]) was “Active” and the Activity [6] was “Active”. For the same molecule, the Activity [7] was 1, the Activity (Staphylococcus aureus [8]) was “inactive” and the Activity [9] was “Active”. The Activity (Staphylococcus aureus [10]) was “Active”, the Activity [11] was “inactive” and the Activity (Staphylococcus aureus [12]) was “inactive”. For the same molecule, the Activity [13] was “Active”, the Activity (Staphylococcus aureus [14]) was “Active” and the Activity [15] was “Active”. The Activity (Staphylococcus aureus [16]) was “Active”, the Activity [17] was “Active” and the Activity (Staphylococcus aureus [18]) was “Active”. For the same molecule, the Ratio [19] was 10, the Activity (Staphylococcus aureus [20]) was “inactive” and the Activity [21] was “inactive”. For the same molecule, the Activity (Staphylococcus aureus [22]) was “Active” and the Activity [23] was “Active”.
